Experimental data taken from ChEMBL document CHEMBL1155138, “Identification and characterization of a new metallo-beta-lactamase, IND-5, from a clinical isolate of Chryseobacterium indologenes” (Antimicrob Agents Chemother, 2007).
Active and inactive are the calls of the source. The rule behind the calls is not given here.

What was measured:
[1] = system: Chryseobacterium indologenes; assay: Antimicrobial activity against Chryseobacterium indologenes NF16 isolate assessed as drug level at which microbial resistance was observed by agar dilution method; type: functional
In short: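 Agar dilution per CLSI guidelines, inoculum 5 × 10^5 CFU per spot; E. coli ATCC 25922 run as quality-control strain.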

Escherichia coli [2] = assay: Antimicrobial activity against Escherichia coli HB101 harboring pBC-IND-5 plasmid containing metallo-beta-lactamase IND5 assessed as drug level at which microbial resistance was observed by agar dilution method; type: functional
[3] = system: Chryseobacterium indologenes; assay: Activity of Chryseobacterium indologenes metallo-beta-lactamase IND-5 expressed in Escherichia coli BL21(DE3) assessed as substrate hydrolysis
In short: (§1)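 Purified IND-5 came from E. coli BL21(DE3)/pET-IND-5, induced with 1 mM IPTG for 2 h at 20°C. It was purified by Mono Q then Mono P chromatography in buffers with 50 μM ZnSO4. Substrate hydrolysis was measured under initial-rate conditions in 30 mM sodium cacodylate pH 6.5 plus 50 μM ZnSO4. Km and kcat came from Hanes linearization and are means of three measurements.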

[4] = system: Chryseobacterium indologenes; assay: Ratio of Kcat to Km of Chryseobacterium indologenes metallo-beta-lactamase IND-5 expressed in Escherichia coli BL21(DE3) assessed as substrate hydrolysis; in short: as §1
[5] = system: Chryseobacterium indologenes; assay: Ratio of Kcat to Km of Chryseobacterium indologenes metallo-beta-lactamase IND-5 expressed in Escherichia coli BL21(DE3) assessed as substrate hydrolysis relative to control; parameters: scale not given: the % may be the effect or the level left
Escherichia coli [6] = assay: Antimicrobial activity against Escherichia coli HB101 harboring pBC-SK plasmid assessed as drug level at which microbial resistance was observed by agar dilution method; type: functional
[7] = Inhibition of Chryseobacterium indologenes metallo-beta-lactamase IND-5 expressed in Escherichia coli BL21(DE3) using nitrocefin reporter substrate
In short: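 Purified IND-5 at 0.1 μM was incubated for 15 min at 30°C with increasing concentrations of zinc chelator.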

| SMILES | Activity [1] [µg/mL] | Activity (Escherichia coli [2]) [µg/mL] | Km [3] [µM] | kcat [3] [s⁻¹] | kcat/Km [4] [M⁻¹ s⁻¹] | Activity [5] [%] | Activity (Escherichia coli [6]) [µg/mL] | Ki [7] [µM] | Activity [3] |
| --- | --- | --- | --- | --- | --- | --- | --- | --- | --- |
| CO/N=C(\C(=O)N[C@@H]1C(=O)N2C(C(=O)O)=C(COC(C)=O)CS[C@H]12)c1csc(N)n1 [CEFOTAXIME] | 32 | 16 | 49 | 1.53 | 31000 | 3.7 |  |  |  |
| CCN1CCN(C(=O)N[C@@H](C(=O)N[C@@H]2C(=O)N3[C@@H]2SC(C)(C)[C@@H]3C(=O)O)c2ccccc2)C(=O)C1=O [PIPERACILLIN] | 16 | 32 | 375 | 14.6 | 39000 | 4.6 | 1 |  |  |
| C[C@@H](O)[C@H]1C(=O)N2C(C(=O)O)=C(S[C@@H]3CN[C@H](C(=O)N(C)C)C3)[C@H](C)[C@H]12 [MEROPENEM] | 16 | 1 | 280 | 4.13 | 15000 | 1.8 | <0.125 |  |  |
| C[C@@H](O)[C@H]1C(=O)N2C(C(=O)O)=C(SCCNC=N)C[C@H]12 [IMIPENEM ANHYDROUS] | 32 | 1 | 300 | 7.28 | 24000 | 2.8 | 0.5 |  |  |
| Cc1nnc(SCC2=C(C(=O)O)N3C(=O)[C@@H](NC(=O)Cn4cnnn4)[C@H]3SC2)s1 [CEFAZOLIN] | 64 | 64 | 25 | 0.46 | 18000 | 2.1 | 1 |  |  |
| CC1(C)[C@H](C(=O)O)N2C(=O)C[C@H]2S1(=O)=O |  |  | 1300 | 3.3 | 2500 | 0.3 |  |  |  |
| O=C(O)CN(CCN(CC(=O)O)CC(=O)O)CC(=O)O [EDETIC ACID] |  |  |  |  |  |  |  | 815 |  |
| CO/N=C(\C(=O)N[C@@H]1C(=O)N2C(C(=O)[O-])=C(C[N+]3(C)CCCC3)CS[C@H]12)c1csc(N)n1 | 0.5 | 0.5 |  |  |  |  | < 0.125 |  | inactive |
| CC1(C)S[C@@H]2[C@H](NC(=O)[C@H](N)c3ccccc3)C(=O)N2[C@H]1C(=O)O |  |  | 150 | 10.3 | 69000 | 8.2 |  |  |  |
| C[C@H]1[C@H](NC(=O)/C(=N\OC(C)(C)C(=O)O)c2csc(N)n2)C(=O)N1S(=O)(=O)O [AZTREONAM] | 32 |  |  |  |  |  |  |  | inactive |
| O=C(O)c1cccc(C(=O)O)n1 [DIPICOLINIC ACID] |  |  |  |  |  |  |  | 3 |  |
| c1cnc2c(c1)ccc1cccnc12 [PHENANTHROLINE] |  |  |  |  |  |  |  | 7.3 |  |
| CO[C@@]1(NC(=O)C(C(=O)O)c2ccc(O)cc2)C(=O)N2C(C(=O)O)=C(CSc3nnnn3C)CO[C@@H]21 (stereo partly specified) |  |  |  |  |  |  |  |  | inactive |
| CC1(C)S[C@@H]2[C@H](NC(=O)C(C(=O)O)c3ccccc3)C(=O)N2[C@H]1C(=O)O (stereo partly specified) |  |  | 320 | 17 | 53000 | 6.3 |  |  |  |
| O=C(Cc1cccs1)N[C@@H]1C(=O)N2C(C(=O)O)=C(/C=C/c3ccc([N+](=O)[O-])cc3[N+](=O)[O-])CS[C@H]12 |  |  | 8 | 4.4 | 550000 | 65 |  |  |  |
| CC(C)(O/N=C(\C(=O)N[C@@H]1C(=O)N2C(C(=O)[O-])=C(C[n+]3ccccc3)CS[C@H]12)c1csc(N)n1)C(=O)O [CEFTAZIDIME] | 1 | 0.5 |  |  |  |  | <0.5 |  |  |
| CC1(C)S[C@@H]2[C@H](NC(=O)Cc3ccccc3)C(=O)N2[C@H]1C(=O)O |  |  | 13 | 10.9 | 840000 | 100 |  |  |  |
| CC1(C)S[C@@H]2[C@H](NC(=O)[C@H](N)c3ccc(O)cc3)C(=O)N2[C@H]1C(=O)O [AMOXICILLIN] | >64 | >64 |  |  |  |  | 2 |  |  |
| C[C@]1(Cn2ccnn2)[C@H](C(=O)O)N2C(=O)C[C@H]2S1(=O)=O |  |  |  |  |  |  |  |  | inactive |
